Values after ≈ are worked out from the molar mass of the structure shown. Values joined by “and” are separate entries in the source; they are usually repeats but may differ in a detail not shown here. Identical values can stand only once. Like-named read-outs stand apart in the source and are kept apart here.
Key:
Cryptococcus neoformans = assay: In vitro susceptibility testing; assay type: cell-based
Cryptococcus gattii = assay: In vitro susceptibility testing; assay type: cell-based
Method in brief: (§1)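 Inoculum prepared per CLSI M27-A3. Plates incubated at 37°C with 5% CO2 for 24 to 96 h. MIC was the lowest concentration inhibiting 50% of growth versus the drug-free control. Minimum fungicidal concentration was also measured: serial dilutions from wells were plated on YPD agar, and MFC was the lowest concentration yielding three or fewer colonies (99% of inoculum killed).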

Candida glabrata = assay: In vitro susceptibility testing; assay type: cell-based; settings: FTL strains (10)
Method in brief: as §1

Candida parapsilosis = assay: In vitro susceptibility testing; assay type: cell-based
Method in brief: as §1

Aspergillus fumigatus = assay: In vitro susceptibility testing; assay type: cell-based
Method in brief: as §1

Rhizopus oryzae = assay: In vitro susceptibility testing; assay type: cell-based; settings: FTL strains (3)
Method in brief: as §1

Blastomyces dermatitis = assay: In vitro susceptibility testing; assay type: cell-based; settings: FTL strains (10)
Method in brief: as §1

Histoplasma capsulatum = assay type: cell-based
Paecilomyces variotii = assay: In vitro susceptibility testing; assay type: cell-based; settings: QC FTL strains
Method in brief: as §1

Pneumocystis jirovecii = assay: In vitro testing against Pneumocystis, inhibition of ATP; assay type: cell-based; settings: read-out: IC50 (percentage inhibition of ATP)
[1] = tested on: various Cryptococcus species; assay: MIC; assay type: cell-based
Method in brief: as §1

[2] = tested on: C. albicans, Candida parapsilosis, Paecilomyces variotii; assay: MIC, poor activity; assay type: cell-based
Method in brief: as §1

Candida spp. = assay: In vitro susceptibility; assay type: cell-based; settings: most Candida spp. examined
Method in brief: as §1

C. neoformans [3] = assay: Synergism assay; assay type: cell-based
[4] = tested on: GlcCer synthesis in C. neoformans; assay: In vivo labeling with [3H]palmitate, TLC of GlcCer; assay type: cell-based; settings: [3H]palmitate labeling
[5] = tested on: Bone marrow-derived macrophages; assay type: cell-based
C. neoformans cells = assay: In vitro killing assay; assay type: cell-based
Method in brief: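 An overnight C. neoformans culture was washed in PBS and resuspended in HEPES-buffered YNB, pH 7.4. 2 × 10^4 cells were exposed to 1, 2 or 4 µg/ml test compound in 10 ml (0.4% DMSO final), at 37°C, 5% CO2, on a rotary shaker at 200 rpm. Aliquots taken at time points were diluted, plated on YPD, incubated 72 h at 30°C, and CFU counted.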

[6] = tested on: intracellular C. neoformans; assay: Intracellular effect in J774.16 macrophages; assay type: cell-based; settings: 0.25, 1 or 4 µg/ml; dose dependent, 12 and 24 h
Method in brief: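 J774.16 macrophages were co-incubated 1:1 with C. neoformans for 2 h, with complement and anti-capsular MAb 18B7 as opsonins. Wells were washed to remove extracellular yeast, then fresh DMEM with varying test compound concentrations was added, at 37°C, 5% CO2. Macrophages were lysed and plated for intracellular CFU.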

C. neoformans [7] = assay: Mouse model of cryptococcosis, intranasal infection; assay type: in vivo, mouse (CBA/J); settings: 1.2 mg/kg/day i.p.
Method in brief: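 Mice (10 per group) were infected by nasal inoculation of 20 µl containing 5 × 10^5 C. neoformans. Test compound was given i.p. at 1.2 mg/kg/day in 100 µl PBS with 0.4% DMSO, starting 2 h after inoculation. Survival followed up to 60 days. Organs of survivors were homogenized in 10 ml PBS, diluted serially 1:10, plated on YPD, and incubated at 30°C for 72 h for CFU.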

C. neoformans [8] = assay: Mouse model of cryptococcosis, intravenous infection; assay type: in vivo, mouse (CBA/J); settings: 1.2 mg/kg/day i.p.; 8 mice per group; vehicle 7.0 ± 1.1
P. murina = assay: Murine pneumocystosis, corticosteroid-immunosuppressed; assay type: in vivo, mouse (C3H/HeN)
Method in brief: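 Corticosteroid-immunosuppressed mice were infected with P. murina by cohousing with seed mice for 2 weeks. […] Treatment lasted 13 days. Lung homogenate slides were stained with Diff-Quik for trophic forms and cresyl echt violet for asci.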

C. albicans SC 5314 = assay: Mouse model of invasive candidiasis; assay type: in vivo, mouse (CBA/J); settings: after 21 days of infection; 1.2 mg/kg/day i.p.; 8 mice per group
Method in brief: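 Female CBA/J mice, 8 weeks old (8 per group), were infected i.v. with 100 µl containing 10^5 C. albicans SC-5314. Test compound was given i.p. at 1.2 mg/kg/day in 100 µl PBS with 0.4% DMSO immediately after inoculation; untreated mice received vehicle. Survival was monitored. Organs of survivors were homogenized in 10 ml PBS, diluted tenfold, and plated on YPD at 30°C for 72 h for CFU.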

C. neoformans [9] = assay: NBD C6-ceramide staining; assay type: cell-based; settings: 4 µg/ml; microscopy and FACS
Method in brief: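 C. neoformans cells, untreated or treated with 4 µg/ml test compound, were fixed in 4% paraformaldehyde in PBS and washed. They were stained with NBD C6-ceramide for 16 h at 4°C, then incubated with 1% BSA at 4°C for 1 h to strip excess dye.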

C. neoformans [10] = assay: Transmission electron microscopy, intracellular vesicles; assay type: cell-based; settings: 4 µg/ml, 6 h
[11] = tested on: S. cerevisiae RYO0622 strain; assay: IC100 prescreening; assay type: cell-based, Saccharomyces cerevisiae; settings: solid SC medium, 2 days, 30°C
Method in brief: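 S. cerevisiae RYO0622 cells (20 µl at OD600 10−4) spotted on solid SC medium alone, with DMSO, or with test compound at 67, 133, 266, 533 and 1,066 µg/ml in a 48-well plate. Incubation 2 days at 30°C in the dark. IC100 taken as the concentration giving 100% growth inhibition.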

[12] = tested on: S. cerevisiae deletion mutants; assay type: cell-based, Saccharomyces cerevisiae

## Cc1ccccc1C(=O)NN=Cc1ccc(O)c(Br)c1 [BHBM, N′-(3-bromo-4-hydroxybenzylidene)-2-methylbenzohydrazide]
Cryptococcus neoformans
  MIC range: 0.5−2 µg/ml and 1−2 µg/ml
Cryptococcus neoformans; FTL strains (13)
  MIC range: 0.25−8 µg/ml
Cryptococcus gattii; FTL strains (10)
  MIC range: 0.5−2 µg/ml
Cryptococcus gattii; MDPL strains (3)
  MIC range: 0.5−1 µg/ml
Candida glabrata
  MIC range: 0.125−2 µg/ml
Candida parapsilosis; MDPL strains (3)
  MIC range: >32 µg/mL
Candida parapsilosis; QC FTL strains
  MIC range: >16 µg/mL
Aspergillus fumigatus; FTL strains (3)
  MIC range: >16 µg/mL
Aspergillus fumigatus; MDPL strain (1)
  MIC range: 8 µg/mL (≈ 24 µM)
Rhizopus oryzae
  MIC range: 2 µg/mL (≈ 6 µM)
Blastomyces dermatitis
  MIC range: 0.5−1 µg/ml
Histoplasma capsulatum
  MIC range: 0.125−1 µg/ml
Paecilomyces variotii
  MIC range: >16 µg/mL
Pneumocystis jirovecii; 24 h
  IC50: 0.912 µg/mL (≈ 2.74 µM)
Pneumocystis jirovecii; 48 h
  IC50: 0.159 µg/mL (≈ 0.477 µM)
Pneumocystis jirovecii; 72 h
  IC50: 0.074 µg/mL (≈ 0.222 µM)
Pneumocystis jirovecii; 96 h
  IC50: 0.072 µg/mL (≈ 0.216 µM)
[1]
  MIC: 0.25 to 8 µg/mL (≈ 0.75 to 24 µM)
[2]
  MIC: > 32 µg/mL
Candida spp.
  in vitro susceptibility: resistant
C. neoformans [3]; combined with caspofungin
  interaction category: additive (additive effect, FIC = 1)
C. neoformans [3]; combined with fluconazole
  interaction category: highly synergistic
C. neoformans [3]; combined with tunicamycin
  interaction category: synergistic (synergistic effect, FIC < 1)
[4]
  synthesis of GlcCer: significantly inhibited
[5]
  mammalian GlcCer level: did not significantly affect
C. neoformans cells
  incubation required to kill about 50% of the cells: at least 72 h
C. neoformans cells; time-kill assay, 37°C, 5% CO2, pH 7.4
  type of killing: concentration-dependent killing
[6]
  intracellular replication of C. neoformans inside macrophages (CFU): significantly decreased
C. neoformans [7]
  brain tissue burden (CFU): eradication of fungal cells
  lung tissue burden (CFU): decrease of fungal load
C. neoformans [7]; up to 60 days, 10 mice per group
  mice surviving C. neoformans infection: 90%
C. neoformans [8]
  survival, days postinfection: 11.1 ± 3.7 days
P. murina; 13 days of treatment, versus vehicle-treated negative control
  number of asci or nuclei in lung homogenates: No significant differences
P. murina; BHBM 3.2 mg/kg/day i.p., 13 days, versus untreated
  survival: survived significantly longer
C. albicans SC 5314
  mice still alive: 62.5%
C. neoformans [9]
  NBD C6-ceramide staining: substantial accumulation
C. neoformans [10]; P <0.05
  volume occupied by the intracellular vesicles: significant increase
C. neoformans [10]; untreated 0.33 ± 0.36
  numbers of vesicles per square micrometer of cell surface area: 0.84 ± 0.58
[11]
  100% inhibitory concentration (IC100): 133 µg/mL
[12]
  resistance of Δsla2 mutant: not resistant
[12]; BHBM in the range of 11 to 92 µg/ml, 24 h, 30°C
  growth of Δapl5, Δcos111, Δmkk1, Δste2 mutants compared with parent strain: increased resistance

From paper PMC4479701 (mBio, 2015)
